Measured values published in ChEMBL document CHEMBL4387722.

Assays:
[1] = target: T1, Phosphotyrosine protein phosphatase (Mycobacterium tuberculosis, UniProt A0A045ISB3); experiment: Inhibition of Mycobacterium tuberculosis His-tagged PtpB expressed in Escherichia coli Rosetta 2 (DE3) using pNPP as substrate after 30 mins by spectrophotometric method
T1 sequence (A0A045ISB3 whole entry): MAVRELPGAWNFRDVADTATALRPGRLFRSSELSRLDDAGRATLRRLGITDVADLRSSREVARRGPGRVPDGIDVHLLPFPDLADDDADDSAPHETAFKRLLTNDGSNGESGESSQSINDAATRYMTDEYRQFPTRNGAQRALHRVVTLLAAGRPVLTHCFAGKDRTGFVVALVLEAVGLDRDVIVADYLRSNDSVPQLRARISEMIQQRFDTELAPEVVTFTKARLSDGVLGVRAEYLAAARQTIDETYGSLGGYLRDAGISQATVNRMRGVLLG

[2] = target: T2, Tyrosine-protein phosphatase non-receptor type 1 (Homo sapiens, UniProt P18031); experiment: Inhibition of human PTPN1 expressed in Escherichia coli Rosetta 2 (DE3) using pNPP as substrate after 45 mins by spectrophotometric method
T2 sequence (P18031 whole entry): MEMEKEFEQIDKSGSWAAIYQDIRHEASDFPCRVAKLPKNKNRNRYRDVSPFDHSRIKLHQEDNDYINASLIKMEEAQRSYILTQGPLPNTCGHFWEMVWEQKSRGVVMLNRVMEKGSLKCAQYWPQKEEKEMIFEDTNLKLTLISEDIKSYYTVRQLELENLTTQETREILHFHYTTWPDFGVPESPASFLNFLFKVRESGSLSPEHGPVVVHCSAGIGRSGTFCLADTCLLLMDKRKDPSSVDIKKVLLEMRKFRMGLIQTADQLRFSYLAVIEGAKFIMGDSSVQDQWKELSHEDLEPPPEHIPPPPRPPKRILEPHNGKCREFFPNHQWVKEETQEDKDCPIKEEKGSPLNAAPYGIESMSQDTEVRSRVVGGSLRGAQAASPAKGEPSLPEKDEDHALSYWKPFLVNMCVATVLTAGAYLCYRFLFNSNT

[3] = target: T3, Tyrosine-protein phosphatase non-receptor type 2 (Homo sapiens, UniProt P17706); experiment: Inhibition of human PTPN2 expressed in Escherichia coli Rosetta 2 (DE3) using pNPP as substrate after 45 mins by spectrophotometric method
T3 sequence (P17706 whole entry): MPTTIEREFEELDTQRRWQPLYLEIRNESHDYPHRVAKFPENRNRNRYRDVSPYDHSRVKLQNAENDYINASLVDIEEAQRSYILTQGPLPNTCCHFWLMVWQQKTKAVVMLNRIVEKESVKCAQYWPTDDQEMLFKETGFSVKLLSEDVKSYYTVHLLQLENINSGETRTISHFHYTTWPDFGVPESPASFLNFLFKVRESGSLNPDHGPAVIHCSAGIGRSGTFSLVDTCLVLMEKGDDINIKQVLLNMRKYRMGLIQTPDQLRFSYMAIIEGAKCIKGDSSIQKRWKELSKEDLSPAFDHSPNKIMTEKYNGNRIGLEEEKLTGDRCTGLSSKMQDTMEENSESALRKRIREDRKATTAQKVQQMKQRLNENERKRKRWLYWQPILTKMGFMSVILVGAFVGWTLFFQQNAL

[4] = target: T4, Tyrosine-protein phosphatase non-receptor type 5 (Homo sapiens, UniProt P54829); experiment: Inhibition of human PTPN5 expressed in Escherichia coli Rosetta 2 (DE3) using pNPP as substrate after 45 mins by spectrophotometric method
T4 sequence (P54829 whole entry): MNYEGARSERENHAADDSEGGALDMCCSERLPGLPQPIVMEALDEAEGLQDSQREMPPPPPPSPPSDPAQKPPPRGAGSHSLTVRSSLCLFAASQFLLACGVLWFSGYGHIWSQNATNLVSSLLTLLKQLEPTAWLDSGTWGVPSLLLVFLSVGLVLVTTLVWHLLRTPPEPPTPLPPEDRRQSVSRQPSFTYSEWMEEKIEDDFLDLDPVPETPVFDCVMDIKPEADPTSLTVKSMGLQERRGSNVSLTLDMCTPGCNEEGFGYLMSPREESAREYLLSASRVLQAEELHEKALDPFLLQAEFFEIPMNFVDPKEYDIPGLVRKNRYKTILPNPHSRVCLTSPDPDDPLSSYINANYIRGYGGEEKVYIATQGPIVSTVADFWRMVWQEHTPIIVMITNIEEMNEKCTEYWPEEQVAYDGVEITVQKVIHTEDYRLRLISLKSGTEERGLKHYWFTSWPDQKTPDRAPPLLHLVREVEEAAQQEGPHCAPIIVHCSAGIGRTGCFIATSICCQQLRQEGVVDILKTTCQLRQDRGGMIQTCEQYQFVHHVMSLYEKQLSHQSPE

[5] = system: Mycobacterium tuberculosis; experiment: Antitubercular activity against Mycobacterium tuberculosis H37Rv after 5 days at 200 uM relative to control; type: functional; settings: 120 h
In short: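 M. tuberculosis grown in liquid culture with compound at a fixed 200 μM for 5 days. Growth inhibition expressed as percent of control.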

[6] = system: Mycobacterium tuberculosis; experiment: Antitubercular activity against Mycobacterium tuberculosis H37Rv after 5 days; type: functional, organism-based; settings: 120 h
[7] = Inhibition of refolded rhodanese (unknown origin) preincubated with Escherichia coli GroEL/GroES for 60 mins by measuring rhodanese enzyme activity followed by compound addition by Fe(SCN)3 dye based spectrometric analysis; design: species or system Homo sapiens
[8] = target: T5, Malate dehydrogenase, mitochondrial (Sus scrofa, UniProt P00346); experiment: Inhibition of refolded pig heart mitochondrial MDH preincubated with Escherichia coli GroEL/GroES for 45 mins using sodium mesoxalate as substrate followed by compound addition and measured after 20 to 30 mins by spectrometric analysis
T5 sequence (P00346 whole entry): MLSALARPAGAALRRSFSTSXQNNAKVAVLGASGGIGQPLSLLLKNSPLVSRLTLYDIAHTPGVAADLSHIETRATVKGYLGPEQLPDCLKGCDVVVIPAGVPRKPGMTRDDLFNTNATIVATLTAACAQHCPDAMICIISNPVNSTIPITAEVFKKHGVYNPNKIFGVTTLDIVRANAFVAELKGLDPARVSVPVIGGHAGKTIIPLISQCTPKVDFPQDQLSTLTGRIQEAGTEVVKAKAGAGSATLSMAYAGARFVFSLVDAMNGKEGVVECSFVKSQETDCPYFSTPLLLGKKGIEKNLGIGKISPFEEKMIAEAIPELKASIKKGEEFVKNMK

[9] = target: T6, E. coli GroEL/ES (Escherichia coli, UniProt P0A6F5); experiment: Inhibition of Escherichia coli GroEL expressed in Escherichia coli DH5alpha/Escherichia coli GroES expressed in Escherichia coli BL21 (DE3) assessed as reduction in GroEL/GroES-mediated denatured rhodanese refolding by measuring rhodanese enzyme activity after 45 mins by Fe(SCN)3 dye based spectrometric analysis
[10] = target: T6, E. coli GroEL/ES; experiment: Inhibition of Escherichia coli GroEL expressed in Escherichia coliDH5alpha/Escherichia coli GroES expressed in Escherichia coli BL21 (DE3) assessed as reduction in GroEL/GroES-mediated denatured pig heart mitochondrial MDH refolding by measuring MDH enzyme activity using sodium mesoxalate as substrate after 20 to 40 mins by spectrometric analysis
[11] = target: HSP60/HSP10 (Homo sapiens, UniProt P10809); experiment: Inhibition of human HSP60 expressed in Escherichia coli Rosetta 2(DE3)/human HSP10 expressed in Escherichia coli Rosetta 2(DE3) pLysS cells assessed as reduction in HSP60/HSP10-mediated denatured pig heart mitochondrial MDH refolding by measuring MDH enzyme activity using sodium mesoxalate as substrate after 40 to 60 mins by spectrometric analysis
[12] = Cytotoxicity against human THLE3 cells assessed as reduction in cell viability after 48 hrs by Alamar blue assay; type: cell-based
In short: (§1)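 Alamar Blue viability read-out. Human liver (THLE-3) and kidney (HEK 293) cells incubated with compound for 48 h. Tested in dose-response to derive CC50.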

[13] = Cytotoxicity against human HEK293 cells assessed as reduction in cell viability after 48 hrs by Alamar blue assay; type: cell-based; in short: as §1

Chain of HSP60/HSP10 (P10809 whole entry): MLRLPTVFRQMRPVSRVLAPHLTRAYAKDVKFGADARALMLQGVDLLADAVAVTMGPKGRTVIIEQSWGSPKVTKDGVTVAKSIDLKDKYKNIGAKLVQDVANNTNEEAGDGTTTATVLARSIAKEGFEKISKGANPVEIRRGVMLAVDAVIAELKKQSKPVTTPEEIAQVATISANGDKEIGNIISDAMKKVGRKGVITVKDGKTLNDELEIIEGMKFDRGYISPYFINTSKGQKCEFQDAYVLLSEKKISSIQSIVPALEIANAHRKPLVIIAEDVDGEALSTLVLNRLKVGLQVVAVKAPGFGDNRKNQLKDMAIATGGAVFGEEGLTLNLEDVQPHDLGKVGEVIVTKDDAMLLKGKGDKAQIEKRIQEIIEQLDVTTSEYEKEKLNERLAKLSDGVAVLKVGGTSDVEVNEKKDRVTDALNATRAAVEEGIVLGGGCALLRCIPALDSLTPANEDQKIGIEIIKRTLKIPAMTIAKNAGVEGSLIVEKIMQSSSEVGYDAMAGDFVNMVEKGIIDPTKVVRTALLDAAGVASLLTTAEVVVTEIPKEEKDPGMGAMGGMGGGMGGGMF
Chain of HSP60/HSP10 (P61604 whole entry, further chain): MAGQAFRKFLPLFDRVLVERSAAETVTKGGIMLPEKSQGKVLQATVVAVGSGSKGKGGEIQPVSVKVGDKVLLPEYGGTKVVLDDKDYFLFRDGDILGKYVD
T6 sequence (P0A6F5 whole entry, looked up): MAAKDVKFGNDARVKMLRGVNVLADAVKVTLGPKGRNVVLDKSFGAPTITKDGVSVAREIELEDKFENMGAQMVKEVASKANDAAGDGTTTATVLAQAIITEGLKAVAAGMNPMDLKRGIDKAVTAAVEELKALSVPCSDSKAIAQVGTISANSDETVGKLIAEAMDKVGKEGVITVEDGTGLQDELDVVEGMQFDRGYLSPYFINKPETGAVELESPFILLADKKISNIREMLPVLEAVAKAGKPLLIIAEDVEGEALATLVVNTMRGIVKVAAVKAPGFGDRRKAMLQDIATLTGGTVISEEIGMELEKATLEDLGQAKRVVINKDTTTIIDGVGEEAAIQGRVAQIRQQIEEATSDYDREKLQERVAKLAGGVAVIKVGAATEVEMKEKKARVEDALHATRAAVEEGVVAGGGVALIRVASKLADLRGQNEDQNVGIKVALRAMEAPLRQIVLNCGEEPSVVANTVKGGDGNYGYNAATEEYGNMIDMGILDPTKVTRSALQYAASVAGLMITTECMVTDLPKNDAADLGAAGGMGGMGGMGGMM

SMILES	IC50 [1]	IC50 [2]	IC50 [3]	IC50 [4]	inhibition at 200 µM [5]	EC50 [6]	IC50 [7]	IC50 [8]	IC50 [9]	IC50 [10]	IC50 [11]	CC50 at 48 h [12]	CC50 at 48 h [13]
O=S(=O)(Nc1ccc2oc(-c3ccccc3)nc2c1)c1ccc(Cl)s1	54 µM	76 µM	72 µM	44 µM	71%	> 200 µM	> 100 µM	> 63 µM	234 µM	> 100 µM	70 µM	43 µM	> 100 µM
O=S(=O)(Nc1ccc(-c2nc3ccccc3o2)cc1)c1ccccc1	80 µM	65 µM	66 µM	51 µM	71%	179 µM	> 100 µM	> 63 µM	217 µM	94 µM	> 100 µM	96 µM	> 100 µM
CCc1ccc(S(=O)(=O)Nc2ccc(-c3nc4ccccc4o3)cc2)cc1	46 µM	37 µM	36 µM	31 µM	82%	153 µM	> 100 µM	> 63 µM	172 µM	91 µM	> 100 µM	77 µM	82 µM
C=Cc1ccc(S(=O)(=O)Nc2ccc3oc(-c4ccccc4)nc3c2)cc1	51 µM	45 µM	46 µM	35 µM	86%	151 µM	> 100 µM	> 63 µM	175 µM	> 100 µM	> 100 µM	50 µM	53 µM
O=S(=O)(Nc1ccc(-c2nc3ccccc3o2)cc1)c1ccc(F)c(C(F)(F)F)c1	36 µM	40 µM	36 µM	43 µM	77%	> 200 µM	> 100 µM	> 63 µM	112 µM	34 µM	28 µM	72 µM	82 µM
O=S(=O)(Nc1ccc(-c2nc3ccccc3o2)cc1)c1cccc(C(F)(F)F)c1	49 µM	44 µM	48 µM	40 µM	50%	> 200 µM	> 100 µM	> 63 µM	170 µM	53 µM	57 µM	82 µM	> 100 µM
O=S(=O)(Nc1ccc2oc(-c3ccccc3)nc2c1)c1ccccc1	87 µM	77 µM	64 µM	42 µM	76%	105 µM	> 100 µM	> 63 µM	190 µM	> 100 µM	> 100 µM	33 µM	46 µM
O=S(=O)(Nc1ccc(-c2nc3ccccc3o2)cc1)c1ccccc1C(F)(F)F	58 µM	44 µM	61 µM	53 µM	58%	> 200 µM	> 100 µM	> 63 µM	166 µM	75 µM	74 µM	91 µM	> 100 µM
Cc1ccccc1S(=O)(=O)Nc1ccc(-c2nc3ccccc3o2)cc1	38 µM	52 µM	50 µM	32 µM	58%	176 µM	> 100 µM	> 63 µM	111 µM	76 µM	85 µM	86 µM	> 100 µM
CCc1ccc(S(=O)(=O)Nc2ccc3oc(-c4ccccc4)nc3c2)cc1	67 µM	57 µM	55 µM	42 µM	87%	148 µM	> 100 µM	> 63 µM	237 µM	> 100 µM	> 100 µM	63 µM	81 µM
Cc1ccccc1S(=O)(=O)Nc1ccc2oc(-c3ccccc3)nc2c1	59 µM	41 µM	29 µM	30 µM	61%	197 µM	> 100 µM	> 63 µM	127 µM	> 100 µM	> 100 µM	35 µM	57 µM
O=S(=O)(Nc1ccc2oc(-c3ccccc3)nc2c1)c1cccs1	81 µM	> 100 µM	88 µM	85 µM	68%	> 200 µM	> 100 µM	> 63 µM	214 µM	> 100 µM	90 µM	35 µM	97 µM
COc1cccc(S(=O)(=O)Nc2ccc3oc(-c4ccccc4)nc3c2)c1	> 100 µM	86 µM	87 µM	44 µM	83%	162 µM	> 100 µM	> 63 µM	220 µM	> 100 µM	> 100 µM	37 µM	63 µM
